The species named for the assay is Rattus norvegicus. Briefly: In vitro growth hormone (GH) releasing activity in rat primary pituitary cells. Particulars: Pituitary gland cell, read-out: ED50 (the source's name). Type of assay: functional. The procedure, abridged:
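Rat anterior pituitaries dispersed with 0.2% collagenase and 0.2% hyaluronidase, then cultured 3–4 days at 37 °C, 5% CO₂, in DMEM with 10% horse serum and 2.5% FBS. Cells washed in medium with 25 mM HEPES pH 7.4, then exposed in quadruplicate to serially diluted agents (final 1% DMSO) for 15 min at 37 °C. Medium GH measured by double-antibody RIA; ED₅₀ = dose giving 50% maximal GH release.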

The structures appear in SMILES notation.

For the compound `CC(C)(N)C(=O)N[C@@H]1CCc2ccccc2N(Cc2ccc(-c3ccccc3-c3nn[nH]n3)cc2)C1=O`, the EC50 was 30 nM.
With `CN(C)C(=O)NCc1ccccc1-c1ccc(CN2C(=O)[C@H](NC(=O)C(C)(C)N)CCc3ccccc32)cc1` the figure was 60 nM; with `CNC(=O)NCc1ccccc1-c1ccc(CN2C(=O)[C@H](NC(=O)CC(C)(C)N)CCc3ccccc32)cc1`, 6 nM.
With `CC(C)(N)C(=O)N[C@@H]1CCc2ccccc2N(Cc2ccc(-c3ccccc3CNC(=O)NCCO)cc2)C1=O`, the EC50 amounted to 2 nM.
With `CCNC(=O)NCc1ccccc1-c1ccc(CN2C(=O)[C@H](NC(=O)C(C)(C)N)CCc3ccccc32)cc1` the figure was 6 nM; with `CCCNC(=O)NCc1ccccc1-c1ccc(CN2C(=O)[C@H](NC(=O)C(C)(C)N)CCc3ccccc32)cc1`, 144 nM.
To `CC(C)NC(=O)NCc1ccccc1-c1ccc(CN2C(=O)[C@H](NC(=O)C(C)(C)N)CCc3ccccc32)cc1` belongs 270 nM; to `CC(C)(N)C(=O)N[C@@H]1CCc2ccccc2N(Cc2ccc(-c3ccccc3CNC(=O)NC3CC3)cc2)C1=O`, 45 nM; to `CC(C)(N)CC(=O)N[C@@H]1CCc2ccccc2N(Cc2ccc(-c3ccccc3-c3nn[nH]n3)cc2)C1=O`, 60 nM.
On to `CNC(=O)NCCc1ccccc1-c1ccc(CN2C(=O)[C@H](NC(=O)C(C)(C)N)CCc3ccccc32)cc1`, for which the EC50 came out at 40 nM.
With `CC(C)(N)C(=O)N[C@@H]1CCc2ccccc2N(Cc2ccc(-c3ccccc3CNC(=O)NCc3ccccc3)cc2)C1=O` the figure was 390 nM.
On to `CC(C)(N)C(=O)N[C@@H]1CCc2ccccc2N(Cc2ccc(-c3ccccc3CNC(N)=O)cc2)C1=O`, for which the EC50 was 21 nM.
To `CNC(=O)Nc1ccccc1-c1ccc(CN2C(=O)[C@H](NC(=O)CC(C)(C)N)CCc3ccccc32)cc1` belongs 50 nM; to `CC(C)(N)CC(=O)N[C@@H]1CCc2ccccc2N(Cc2ccc(-c3ccccc3C(N)=O)cc2)C1=O`, 80 nM.
With `CC(C)(N)CC(=O)N[C@@H]1CCc2ccccc2N(Cc2ccc(-c3ccccc3CN)cc2)C1=O` the figure was above 1000 nM; with `CNC(=O)NCc1ccccc1-c1ccc(CN2C(=O)[C@H](NC(=O)C(C)(C)N)CCc3ccccc32)cc1`, 1 nM; with `CC(=O)NCc1ccccc1-c1ccc(CN2C(=O)[C@H](NC(=O)CC(C)(C)N)CCc3ccccc32)cc1`, 200 nM.

The values are drawn from ChEMBL document CHEMBL1131572, “A potent, orally bioavailable benzazepinone growth hormone secretagogue” (1998).
